Measurements: ChEMBL document CHEMBL1151729 (J Med Chem, 2008)
Calls of active or inactive are those of the source. The rule behind the calls is not given here.

Tests used:
Galectin-3 = Galectin-3 (Homo sapiens, UniProt P17931); assay: Binding affinity to galectin 3 at 20 degC by fluorescence polarization assay
Galectin-1 [1] = target: T1, Galectin-1 (Homo sapiens, UniProt P09382); assay: Binding affinity to galectin 1 at 0 degC by fluorescence polarization assay
Galectin-8 = target: T2, Galectin-8 (Homo sapiens, UniProt O00214); assay: (§1) Binding affinity to galectin 8N terminal domain at 20 degC by fluorescence polarization assay
T2 sequence (O00214 whole entry): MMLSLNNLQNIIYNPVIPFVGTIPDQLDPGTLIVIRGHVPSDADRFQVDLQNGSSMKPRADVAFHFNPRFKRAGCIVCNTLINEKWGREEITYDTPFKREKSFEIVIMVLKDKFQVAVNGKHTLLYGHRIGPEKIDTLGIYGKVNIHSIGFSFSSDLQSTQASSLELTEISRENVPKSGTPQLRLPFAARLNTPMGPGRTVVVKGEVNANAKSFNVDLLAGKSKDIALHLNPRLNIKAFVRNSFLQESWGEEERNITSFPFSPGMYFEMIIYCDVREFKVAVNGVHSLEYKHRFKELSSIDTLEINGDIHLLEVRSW

Galectin-9 = Galectin-9 (Homo sapiens, UniProt O00182); assay: Binding affinity to galectin 9N terminal domain at 0 degC by fluorescence polarization assay
Sequence of Galectin-9 (O00182 whole entry, the tested form may be a part): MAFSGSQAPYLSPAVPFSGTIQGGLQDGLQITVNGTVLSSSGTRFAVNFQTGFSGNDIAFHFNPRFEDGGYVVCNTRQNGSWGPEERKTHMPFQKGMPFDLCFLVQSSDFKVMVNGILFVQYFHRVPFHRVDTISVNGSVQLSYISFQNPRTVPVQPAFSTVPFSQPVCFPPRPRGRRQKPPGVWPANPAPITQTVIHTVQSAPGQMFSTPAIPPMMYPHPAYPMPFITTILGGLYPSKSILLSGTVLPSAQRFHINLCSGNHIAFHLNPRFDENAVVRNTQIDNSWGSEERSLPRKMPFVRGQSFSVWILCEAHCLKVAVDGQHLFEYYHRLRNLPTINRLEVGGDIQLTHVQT

Galectin-7 = Galectin-7 (Homo sapiens, UniProt P47929); assay: Binding affinity to galectin 7 at 0 degC by fluorescence polarization assay
Sequence of Galectin-7 (P47929 whole entry): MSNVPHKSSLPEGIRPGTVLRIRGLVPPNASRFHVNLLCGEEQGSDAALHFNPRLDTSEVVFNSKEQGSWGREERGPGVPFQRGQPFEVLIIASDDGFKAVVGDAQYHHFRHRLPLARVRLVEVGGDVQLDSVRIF

Galectin-1 [2] = target: T1, Galectin-1; assay: Binding affinity to galectin 1 at 20 degC by fluorescence polarization assay
[3] = target: T3, Galectin-8 (Homo sapiens) (UniProt O00214); assay: as §1
T3 sequence (whole entry): T2 sequence (O00214 whole entry)

A549 [4] = assay: Antimigratory effect in human A549 cells assessed as cell motility at 10 nM after 24 hrs relative to control; type: functional, cell-based
How it was run: (§2)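 Cell motility of human A549 non-small-cell lung and PC-3 hormone-refractory prostate cancer cells measured by computer-assisted phase-contrast quantitative videomicroscopy over 12 h and 24 h with inhibitor at 1, 10 or 100 nM. Motility calculated in µm per hour and expressed as % of untreated control (100%). Triplicate experiments, mean ± SEM, Mann-Whitney test versus control.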

PC-3 [5] = assay: Antimigratory effect in human PC-3 cells assessed as cell motility at 100 nM after 24 hrs relative to control; type: functional, cell-based; how it was run: as §2
A549 [6] = assay: Antimigratory effect in human A549 cells assessed as cell motility at 100 nM after 24 hrs relative to control; type: functional, cell-based; how it was run: as §2
PC-3 [7] = assay: Antimigratory effect in human PC-3 cells assessed as cell motility at 1 nM after 24 hrs relative to control; type: functional, cell-based; how it was run: as §2

Sequence of Galectin-3 (P17931 whole entry): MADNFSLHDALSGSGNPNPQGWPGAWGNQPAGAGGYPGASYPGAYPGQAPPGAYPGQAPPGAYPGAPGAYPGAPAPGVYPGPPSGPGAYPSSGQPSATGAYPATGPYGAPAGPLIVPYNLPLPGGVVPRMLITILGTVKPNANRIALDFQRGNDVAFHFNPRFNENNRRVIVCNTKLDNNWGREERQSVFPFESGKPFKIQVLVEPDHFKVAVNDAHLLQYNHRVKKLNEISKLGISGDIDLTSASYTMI
T1 sequence (P09382 whole entry, the tested form may be a part): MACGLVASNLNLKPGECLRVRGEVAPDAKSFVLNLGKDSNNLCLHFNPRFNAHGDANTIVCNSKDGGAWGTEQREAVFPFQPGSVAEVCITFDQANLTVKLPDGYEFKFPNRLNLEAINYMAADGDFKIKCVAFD

Structure (SMILES) | Kd (Galectin-3) [µM] | Kd (Galectin-1 [1]) [µM] | Kd (Galectin-8) [µM] | Kd (Galectin-9) [µM] | Kd (Galectin-7) [µM] | Kd (Galectin-1 [2]) [µM] | Activity [3] | Activity (A549 [4]) | Activity (PC-3 [5]) | Activity (A549 [6]) | Activity (PC-3 [7])
O=C(N[C@H]1[C@@H](O)[C@@H](CO)O[C@@H](S[C@@H]2O[C@H](CO)[C@H](O)[C@H](NC(=O)c3ccc4ccccc4c3)[C@H]2O)[C@@H]1O)c1ccc2ccccc2c1 | 0.16 | 9.6 | > 100 | 0.73 | 1.7 | – | – | – | – | – | –
CO[C@@H]1O[C@H](CO)[C@@H](O[C@@H]2O[C@H](CO)[C@H](O)[C@H](NC(=O)c3cccc4ccccc34)[C@H]2O)[C@H](O)[C@H]1NC(C)=O | 4.4 | 25 | – | > 100 | 7.6 | – | Active | – | – | – | –
Cc1ccc(C(=O)O[C@H]2[C@@H](O)[C@@H](CO)O[C@@H](S[C@@H]3O[C@H](CO)[C@H](O)[C@H](OC(=O)c4ccc(C)cc4)[C@H]3O)[C@@H]2O)cc1 | 3.6 | – | 135 | 15 | 190 | 10.3 | – | – | – | – | –
CC(=O)N[C@@H]1[C@@H](O)[C@H](O[C@@H]2O[C@H](CO)[C@H](O)[C@H](O)[C@H]2O)[C@@H](CO)O[C@H]1O | 59 | – | 1000 | 490 | 550 | – | – | – | – | – | –
O=C(O[C@H]1[C@@H](O)[C@@H](CO)O[C@@H](S[C@@H]2O[C@H](CO)[C@H](O)[C@H](OC(=O)c3cccc4ccccc34)[C@H]2O)[C@@H]1O)c1cccc2ccccc12 | 3.8 | – | 24 | 8.3 | 24 | 16.8 | – | – | – | Active | Active

Further lines, with some results ahead:

Kd (Galectin-3) [µM] | Kd (Galectin-1 [1]) [µM] | Kd (Galectin-8) [µM] | Kd (Galectin-9) [µM] | Kd (Galectin-7) [µM] | Kd (Galectin-1 [2]) [µM] | Activity [3] | Structure (SMILES) | Activity (A549 [4]) | Activity (PC-3 [5]) | Activity (A549 [6]) | Activity (PC-3 [7])
1.6 | – | 104 | 2.2 | 22 | 6.4 | – | O=C(O[C@H]1[C@@H](O)[C@@H](CO)O[C@@H](S[C@@H]2O[C@H](CO)[C@H](O)[C@H](OC(=O)c3ccccc3)[C@H]2O)[C@@H]1O)c1ccccc1 | – | – | – | –
10.7 | – | 100 | 2.8 | 48 | 14.7 | – | O=C(O[C@H]1[C@@H](O)[C@@H](CO)O[C@@H](S[C@@H]2O[C@H](CO)[C@H](O)[C@H](OC(=O)c3ccc4ccccc4c3)[C@H]2O)[C@@H]1O)c1ccc2ccccc2c1 | – | – | – | –
– | 35 | – | 7 | 4.3 | – | Active | O=C(N[C@H]1[C@@H](O)[C@@H](CO)O[C@@H](S[C@@H]2O[C@H](CO)[C@H](O)[C@H](NC(=O)c3ccccc3)[C@H]2O)[C@@H]1O)c1ccccc1 | – | – | – | –
– | 2 | 100 | 1.8 | 2.1 | – | – | COc1cccc(C(=O)N[C@H]2[C@@H](O)[C@@H](CO)O[C@@H](S[C@@H]3O[C@H](CO)[C@H](O)[C@H](NC(=O)c4cccc(OC)c4)[C@H]3O)[C@@H]2O)c1 | – | – | – | –
2.5 | 14 | 530 | 1.6 | 54 | – | – | CO[C@@H]1O[C@H](CO)[C@@H](O[C@@H]2O[C@H](CO)[C@H](O)[C@H](O)[C@H]2O)[C@H](O)[C@H]1OC(=O)c1cccc2ccccc12 | – | – | – | –
0.69 | – | 42 | 1.4 | 22 | 4.4 | – | COc1cccc(C(=O)O[C@H]2[C@@H](O)[C@@H](CO)O[C@@H](S[C@@H]3O[C@H](CO)[C@H](O)[C@H](OC(=O)c4cccc(OC)c4)[C@H]3O)[C@@H]2O)c1 | Active | Active | – | –
